Measured values: ChEMBL document CHEMBL2407020, “Design, synthesis, and evaluation of novel VEGFR2 kinase inhibitors: discovery of [1,2,4]triazolo[1,5-a]pyridine derivatives with slow dissociation kinetics” (Bioorg Med Chem, 2013)
≈ marks a conversion by molar mass, not a printed value.

How the values were obtained:
[1] = Metabolic stability in mouse liver microsomes; assay type: ADME, Microsome; details: read-out: Stability
Method in brief: (§1)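 Metabolic stability measured in hepatic microsomes, expressed in µL/min/mg.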

[2] = Metabolic stability in human liver microsomes; assay type: ADME, Microsome; details: read-out: Stability; method in brief: as §1
[3] = Kinetic solubility of the compound in 2nd fluid of Disintegration Test of the Japanese Pharmacopoeia at pH 6.8; assay type: physicochemical; details: read-out: Kinetic_solubility
Method in brief: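 Kinetic solubility measured in JP2 (2nd fluid of Disintegration Test, Japanese Pharmacopoeia), pH 6.8.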

SMILES	microsomal CLint [1] [µL/min/mg]	microsomal CLint [2] [µL/min/mg]	solubility kinetic [3] [µg/mL]
Cc1ccc(Oc2ccc3nc(NC(=O)C4CC4)nn3c2)cc1NC(=O)C1CCC1			> 78
Cc1cc(C(=O)Nc2cccc(Oc3ccc4nc(NC(=O)C5CC5)sc4n3)c2)n(C)n1			< 0.04
Cc1ccc(Oc2ccc3nc(NC(=O)C4CC4)nn3c2)cc1NC(=O)CC(C)C			12 (≈ 29.4 µM)
Cc1cc(C(=O)Nc2cc(Oc3ccc4nc(NC(=O)C5CC5)sc4n3)ccc2C)n(C)n1			4.8 (≈ 10.4 µM)
Cc1cc(C(=O)Nc2cccc(Oc3ccc4nc(NC(=O)C5CC5)cn4n3)c2)n(C)n1	43	6	1.7 (≈ 3.94 µM)
Cc1cc(C(=O)Nc2cccc(Oc3ccc4nc(NC(=O)C5CC5)cn4c3)c2)n(C)n1			0.73 (≈ 1.7 µM)
Cc1cc(C(=O)Nc2cccc(Oc3ccc4nc(NC(=O)C5CC5)sc4c3)c2)n(C)n1			0.22 (≈ 0.492 µM)

The next lines start with the values.

microsomal CLint [1] [µL/min/mg]	microsomal CLint [2] [µL/min/mg]	solubility kinetic [3] [µg/mL]	SMILES
45	10	65 (≈ 145 µM)	Cc1cc(C(=O)Nc2cc(Oc3ccc4nc(NC(=O)C5CC5)nn4c3)ccc2F)n(C)n1
78	6	> 93	Cc1ccc(Oc2ccc3nc(NC(=O)C4CC4)nn3c2)cc1NC(=O)c1cn(C)nc1C
		1.2 (≈ 2.78 µM)	Cc1cc(C(=O)Nc2cccc(Oc3ccc4nc(NC(=O)C5CC5)nn4c3)c2)n(C)n1
		53 (≈ 119 µM)	Cc1cc(C(=O)Nc2cc(Oc3ccc4nc(NC(=O)C5CC5)nn4c3)ccc2C)n(C)n1
		3.2 (≈ 7.18 µM)	Cc1cc(NC(=O)c2cc(C)nn2C)cc(Oc2ccc3nc(NC(=O)C4CC4)nn3c2)c1
		2.9 (≈ 6.52 µM)	Cc1cc(C(=O)Nc2cc(Oc3ccc4nc(NC(=O)C5CC5)cn4c3)ccc2C)n(C)n1
		0.16 (≈ 0.346 µM)	Cc1nc(C(=O)Nc2cc(Oc3ccc4nc(NC(=O)C5CC5)nn4c3)ccc2C)c(C)s1
		3.7 (≈ 8.31 µM)	Cc1cc(C(=O)Nc2ccc(C)c(Oc3ccc4nc(NC(=O)C5CC5)nn4c3)c2)n(C)n1
		> 80	Cc1ccc(Oc2ccc3nc(NC(=O)C4CC4)nn3c2)cc1NC(=O)c1ccnn1C
		1.2 (≈ 2.49 µM)	Cc1ccc(Oc2ccc3nc(NC(=O)C4CC4)nn3c2)cc1NC(=O)c1scc(C)c1Cl
